Test results as given in ChEMBL document CHEMBL1122695, “C1-Methylated 5-hydroxy-2-(dipropylamino)tetralins: central dopamine-receptor stimulating activity” (1984).
Active and inactive are the calls of the source. The calls are words filed in the database; no cut-off is given here.

Columns and labels:
[1] = species: Rattus norvegicus; test: Half maximal decrease of dopa accumulation in limbic portion of reserpinized rats; I =Inactive; assay type: functional, organism-based; details: Limbic system
Outline: (§1)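 Reserpinized rats; Dopa accumulation measured after the decarboxylase inhibitor NSD 1015 (100 mg/kg), Dopa determined spectrophotometrically. Compounds in saline, given subcutaneously at four to six dose levels. A dose-response curve was built per compound and brain area (limbic, striatal). ED50 is the dose giving half-maximal decrease of Dopa, estimated graphically. SEM was below 15% of the mean at each point.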

[2] = species: Rattus norvegicus; test: Half maximal decrease of dopa accumulation in striatal brain portion of reserpinized rats; I =Inactive; assay type: functional, organism-based; outline: as §1
[3] = species: Rattus norvegicus; test: Reduction in accumulated dopa is indicated with Motor activity value; assay type: functional
Outline: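 Rats given reserpine (10 mg/kg ip) 6 h and α-methyl-p-tyrosine methyl ester (250 mg/kg ip) 1 h before testing. Compounds were then given sc in the neck, n = 4, at 1 or 10 mg/kg in saline; controls received saline. Photocell motility meters, one rat per cage, recorded activity for 60 min immediately after dosing, with gross behavior observed.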

[4] = species: Rattus norvegicus; test: Half maximal decrease of dopa accumulation in limbic portion of reserpinized rats; assay type: functional; details: Limbic system; outline: as §1
[5] = species: Rattus norvegicus; test: Half maximal decrease of dopa accumulation in striatal brain portion of reserpinized rats; assay type: functional; outline: as §1

Row | Structure (SMILES) | ED50 [1] | ED50 [2] | Motor activity [3] | ED50 [4] [µmol/kg] | ED50 [5] [µmol/kg]
1 | CCCN(CCC)[C@H]1CCc2c(O)cccc2C1(C)C | inactive | inactive | inactive |  | 
2 | Br.CCCN(CCC)[C@H]1CCc2c(O)cccc2[C@@H]1C |  |  | 406 Counts hr-1 | 0.66 | 0.725
3 | Br.CCCN(CCC)[C@H]1CCc2c(O)cccc2[C@H]1C |  |  | 52 Counts hr-1 | 0.67 | 0.8
